The test system of the series is MS2 coat protein. Put plainly: apparent Kd, MS2 coat protein; higher = weaker binding; RNA-MaP array. Put shortly:
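Sequenced DNA templates on an Illumina sequencing chip were transcribed into the designed RNAs. These were incubated at room temperature in Tris-HCl pH 7.5 buffer containing KCl, MgCl2, BSA, DTT, tRNA and Tween20 with fluorescently labeled MS2 coat protein at 1.5 nM to 3 μM, with or without input ligand. Apparent Kd is the median of binding-curve fits per cluster, and designs with fewer than 10 clusters measured were excluded.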

Setting [1] is: designed as: OFF switch for flavin mononucleotide, no ligand.
Where [2] appears, read: ligand present: flavin mononucleotide, designed as: OFF switch for flavin mononucleotide.
Where [3] appears, read: designed as: ON switch for flavin mononucleotide, no ligand.
The mark [4] stands for this setting: ligand present: flavin mononucleotide, designed as: ON switch for flavin mononucleotide.

As to “UCGAACUAACAAGGAUAUACGCGGGUCGAAACGGUAGAAGGUGUCAACGGUAUCUCACAUGAGGAUCACCCAUGUCGGCAGGGA”, the “apparent Kd” value runs as follows: under setting [1], 135 nM; under setting [2], 103 nM.
For the sequence “GCGCCAAGUAAGAAGGGCUCAAAGGAAAACCUAGACUUCACUACAUGAGGAUCACCCAUGUCUCAGCAGGAUAUUAUCGGUCAA”, the “apparent Kd” value amounted to 22.2 nM under setting [3] and 17.9 nM under setting [4].
In the case of “GACAGCAUCCGAGGAUAUAUGUACGUAAUCAAACCACAUGAGGAUCACCCAUGUCCUCUAGGUUCAUAGAAGGCGGUUUAGCGU”, the “apparent Kd” value is, setting by setting: under setting [1], 455 nM; under setting [2], 750 nM.
With “GACAGCGAAGGAUAUACAUGAGGAUCACCCAUGUCUCACUAACGUAGCCGCGGGUAAUGUAGAAGGUCGCGAUG”, the “apparent Kd” value stood at 191 nM under setting [1] and 65.4 nM under setting [2].
“AGGCCAUCCAAGAAGGCUUACAACAUGAGGAUCACCCAUGUCACGGAGAUGUAUAACAUCUACUAAGAGGAUAUUGGGAGAGCU”: the “apparent Kd” value by setting is: under setting [3], 241 nM; under setting [4], 37.4 nM.
Regarding “UCUCGGUAAGGAUAUAAAGCGACUCACAUGAGGAUCACCCAUGUUGUCGUCGUGGGCACAUUAGAAGGUACCAUUC”, the “apparent Kd” value was found to be 7.06 nM under setting [1] and 6.3 nM under setting [2].
For “UACAUGAGGAUCACCCAUGUGGUCAGGUUAUCCCGGACGGGAAGAAGGAUAAGAGAGUAACAUUUAUAGGAUAUUCGCCUCAUU”, the “apparent Kd” value runs as follows: under setting [3], 57.8 nM; under setting [4], 48.9 nM.
Taken in the same sequence, the figures for “ACUAAACCACAGAAGGAACUGAGUGCGCAAAAGUAAGGAUAUGUAAACAAUAACAUGAGGAUCACCCAUGUGACAGUAAGUUUA” were 8.31 nM and 7.2 nM.
Turning to “CAAAGUUUUAAGAAGGGAUCGAUUAGAUUCACAUGAGGAUCACCCAUGUAGCCGGGACGGAGAGAUCAGGAUAUUAAAGAUGUC”, the “apparent Kd” value came to 55.8 nM under setting [1] and 31.9 nM under setting [2].
As to “ACGGUAGGCUAGAAGGCCCGGACUCGCCCAGAGGGAGGAUAUAGCAUUGGCGUACUACAUGGCACAUGAGGAUCACCCAUGUAA”, the “apparent Kd” value is 35.4 nM under setting [1] and 30.6 nM under setting [2].
With “CUGUUUGGAGAGGAUAUGUCGGGAAGCUAAUCAACAGAAGGCUCAACAUGAGGAUCACCCAUGUCGGGUGCGUA”, the “apparent Kd” value by setting is: under setting [1], 16.8 nM; under setting [2], 49.1 nM.
Turning to “GACUGGAGGAGAGGAUAUGCAAAGACUCUAUUCGCAGAAGGCUCGUGCGGUCAACAUGAGGAUCACCCAUGUCUGGCGACAUGC”, the “apparent Kd” value under setting [1] was 6.26 nM and the “apparent Kd” value under setting [2] amounted to 8.62 nM.
As to “ACGUAGUGCCGAGGAUAUGUAACAUGAGGAUCACCCAUGUUCUCUAACAGGUCGAUUUUAAGCACACAGAAGGCGGGUGUUGAU”, the “apparent Kd” value reads like this: under setting [1], 11.3 nM; under setting [2], 11.8 nM.
For “AACAAAAGGAAGAAGGCAGUUAAACAUGAGGAUCACCCAUGUGGGACGCGGGAAAUCAACGAGACUGAGGAUAUUCAUUAAGAA” the same measures were 9.84 nM and 20.9 nM.
As for “UCAUUGUGAGGAUAUUGAUAGCGGACCUUGAUUCUGUACAACAAGAAGGCACAUGAGGAUCACCCAUGUCAUCA”, the “apparent Kd” value is 16.4 nM under setting [1] and 58.4 nM under setting [2].
As for “GCUGGACAUGAGGAUCACCCAUGUGAGGAUAUGAGAAGUAUCAUGCACCCGAUCCAUCUCAGAAGGCACAGGUG”, the “apparent Kd” value is 71.5 nM under setting [1] and 258 nM under setting [2].
Take “AAACUACGACAUGAGGAUCACCCAUGUACUCCGCUAACUACACAGGAUAUAGUGAGGCCAGAGCUCUAGAAGGGUGUUAAUACG”: the “apparent Kd” value was determined as 40.3 nM under setting [3] and 28.2 nM under setting [4].
Take “GAAGAGAGGAUACCGUUUGUAUACAACGAUACCAGUGGUAUGUAUCACCCUUGGCAGCGUGAGACAUGAGGAUCACCCAUGUGGC”: the “apparent Kd” value runs as follows: (designed as: OFF switch for theophylline, no ligand) 21.2 nM; (ligand present: theophylline, designed as: OFF switch for theophylline) 21.6 nM.
In the case of “GUUGUCAUCCAAGGAUAUUGUAAAAGGAGUGGGCAAGAAGGUGGAGAGCAUUGAUGAAGGUACACAUGAGGAUCACCCAUGUUC”, the “apparent Kd” value was found to be 33.6 nM under setting [3] and 14.8 nM under setting [4].
As for “CCAGAAGCAGGAUAUACAUGAGGAUCACCCAUGUUAAACAAUAUGACGAGCAUAGUCAGUAGAAGGGCAACUCA”, the “apparent Kd” value amounted to 18.8 nM under setting [1] and 16.1 nM under setting [2].
On to “CUAAAACAUGAGGAUCACCCAUGUGUUUAGCGCAGAGGAUAUUGGGAUUGGUUGCUCGCUCAAGAAGGCUGAUUGG”, for which the “apparent Kd” value reads like this: under setting [3], 8.55 nM; under setting [4], 7.02 nM.
With “AUGUGCAAUACGGAUACCAGCCCGUGUAGAUACAUGAGGAUCACCCAUGUCAAUGUAAAUGGCCCUUGGCAGCCGUUUGGGAGGC”, the “apparent Kd” value reads like this: (designed as: ON switch for theophylline, no ligand) 15.7 nM; (ligand present: theophylline, designed as: ON switch for theophylline) 11.8 nM.
Consider “AUACCUAGUGAAGGAUAUCCAAAUAACUAUAGAGGAGAAGGACACAUUCUAACAUGAGGAUCACCCAUGUCCCGCCGUCUUACC”, for which the “apparent Kd” value under setting [3] came out at 14.4 nM and the “apparent Kd” value under setting [4] came out at 11.9 nM.

These data come from the EternaBench riboswitch data.
